Measurements published in ChEMBL document CHEMBL5584273, “Investigation of Isobactin Analogues of Teixobactin” (ACS Med Chem Lett, 2024).
Bridge positions count the residues as written; N and C are the ends. Square brackets hold non-standard residues; d marks the D form. Side chains are listed from the residue outwards. Peptide text beside a SMILES is read from it. I, II: the chains in the order shown. * marks the point of attachment. Ser(O-(NMe-dPhe-Ile)) = CC[C@H](C)[C@H](NC(=O)[C@@H](Cc1ccccc1)NC)C(=O)OC[C@H](N)C(=O)*; d(aIle) = CC[C@H](C)[C@@H](N)C(=O)O; dNMeF = CN[C@H](Cc1ccccc1)C(=O)O; Chg = N[C@H](C(=O)O)C1CCCCC1

Assays:
[1] = test system: Bacillus subtilis; assay: Antibiotic activity against Bacillus subtilis ATCC 6051 assessed as inhibition of bacterial growth incubated for 16 hrs in presence of 0.002% polysorbate 80; format: functional
In short: (§1)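 Broth microdilution in media containing 0.002% polysorbate 80. Overnight cultures were grown at 37 °C with shaking in Mueller-Hinton broth. Inoculum was set from background-corrected OD600 to about 5 × 10^5 CFU/mL final. 2-fold dilutions gave final 8 to 0.0078 μg/mL from a DMSO stock. Plates were incubated 16 h at 37 °C and OD600 was read. MIC is the lowest concentration with no growth. Run in quadruplicate technical replicates.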

[2] = test system: Staphylococcus epidermidis; assay: Antibiotic activity against Staphylococcus epidermidis ATCC 14990 assessed as inhibition of bacterial growth incubated for 16 hrs in presence of 0.002% polysorbate 80; format: functional
In short: as §1, with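 “final.” for “final. 2-fold dilutions gave final 8 to 0.0078 μg/mL from a DMSO stock.”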

[3] = test system: Staphylococcus aureus; assay: Antibiotic activity against methicillin-sensitive Staphylococcus aureus ATCC 29213 assessed as inhibition of bacterial growth incubated for 16 hrs in presence of 0.002% polysorbate 80; format: functional
In short: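 Overnight culture from glycerol stock in Mueller-Hinton broth at 37 °C with shaking; all media contain 0.002% polysorbate 80. DMSO stock (1 mg/mL) diluted in medium; 2-fold series, final 8–0.0078 μg/mL; inoculum ~5 × 10^5 CFU/mL (OD600-normalised).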

[4] = test system: Staphylococcus aureus; assay: Antibiotic activity against methicillin-resistant Staphylococcus aureus ATCC 700698 assessed as inhibition of bacterial growth incubated for 16 hrs in presence of 0.002% polysorbate 80; format: functional
In short: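 Overnight culture from glycerol stock in brain heart infusion broth at 37 °C with shaking; all media contain 0.002% polysorbate 80. DMSO stock (1 mg/mL) diluted in medium; 2-fold series, final 8–0.0078 μg/mL; inoculum ~5 × 10^5 CFU/mL (OD600-normalised).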

[5] = test system: Enterococcus faecalis; assay: Antibiotic activity against vancomycin-resistant Enterococcus faecalis ATCC 51299 assessed as inhibition of bacterial growth incubated for 16 hrs in presence of 0.002% polysorbate 80; format: functional
[6] = test system: Escherichia coli; assay: Antibiotic activity against Escherichia coli ATCC 10798 assessed as inhibition of bacterial growth incubated for 16 hrs in presence of 0.002% polysorbate 80; format: functional; in short: as §1
[7] = Solubility in PBS buffer at pH 7.4 at 0.5 mg/ml by HPLC analysis; format: physicochemical
[8] = test system: HeLa; assay: Cytotoxicity against human HeLa cells at 50 uM by promega cytotox-glo assay; format: toxicity, cell-based
In short: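 HeLa cells were exposed to compound at concentrations up to 50 μM. Cytotoxicity was read with the Cytotox-Glo luminescent assay.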

[9] = test system: Erythrocyte; assay: Hemolytic activity in human Red blood cell at 25 microg/ml in absence of polysorbate 80; format: toxicity, cell-based; details: dose 25 µg/ml
In short: (§2)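 Human red blood cells were tested with and without 0.002% polysorbate 80. Triton X-100 served as the 100% lysis control and water (vehicle) as the 0% lysis control. 1.25 μM melittin was an added positive control.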

[10] = Hemolytic activity in human Red blood cell assessed as hemolysis at 100 microg/ml in presence of 0.002% polysorbate 80 relative to control; format: toxicity, cell-based, Erythrocyte; details: red blood cells (erythrocytes), at 100 µg/mL, read-out: Activity; in short: as §2

Structure (SMILES) | MIC [1] | MIC [2] | MIC [3] | MIC [4] | MIC [5] | MIC [6] | solubility [7] | Activity [8] | Activity [9] | hemolysis at 100 microg/ml [10]
CC[C@H](C)[C@H](NC(=O)[C@@H](Cc1ccccc1)NC)C(=O)N[C@@H](CO)C(=O)N[C@H](CCC(N)=O)C(=O)N[C@@H](C(=O)N[C@H](C(=O)OC[C@H](N)C(=O)N[C@H]1C(=O)N[C@@H](C)C(=O)N[C@@H](C[C@H]2CNC(=N)N2)C(=O)N[C@@H]([C@@H](C)CC)C(=O)O[C@H]1C)[C@@H](C)CC)[C@@H](C)CC | 0.062 µg/mL | 0.25 µg/mL | 0.5 µg/mL | 0.5 µg/mL | 0.5 µg/mL | > 8 µg/mL |  |  |  | 
CC[C@H](C)[C@H](NC(=O)[C@@H](Cc1ccccc1)NC)C(=O)N[C@@H](CO)C(=O)N[C@H](CCCNC(=N)N)C(=O)N[C@@H](C(=O)N[C@H](C(=O)N[C@@H](CO)C(=O)N[C@H]1C(=O)N[C@@H](C)C(=O)N[C@@H](C2CCCCC2)C(=O)N[C@@H]([C@@H](C)CC)C(=O)O[C@H]1C)[C@@H](C)CC)[C@@H](C)CC |  | 0.125 µg/mL |  |  |  |  | Insoluble | Toxic |  | 
CC[C@H](C)[C@H](NC(=O)[C@@H](Cc1ccccc1)NC)C(=O)N[C@@H](CO)C(=O)N[C@H](CCCNC(=N)N)C(=O)N[C@@H](C(=O)N[C@H](C(=O)N[C@@H](CO)C(=O)N[C@H]1C(=O)N[C@@H](C)C(=O)N[C@@H](CC(C)C)C(=O)N[C@@H]([C@@H](C)CC)C(=O)O[C@H]1C)[C@@H](C)CC)[C@@H](C)CC |  |  | 0.25 µg/mL |  |  |  |  |  |  | 
CC[C@H](C)[C@H](NC(=O)[C@@H](Cc1ccccc1)NC)C(=O)OC[C@H](N)C(=O)N[C@H](CCCNC(=N)N)C(=O)N[C@@H](C(=O)N[C@H](C(=O)OC[C@H](N)C(=O)N[C@H]1C(=O)N[C@@H](C)C(=O)N[C@@H](CC(C)C)C(=O)N[C@@H]([C@@H](C)CC)C(=O)O[C@H]1C)[C@@H](C)CC)[C@@H](C)CC (H-S([Ile-d(aIle)-dR-Ser(O-(NMe-dPhe-Ile))])[dT]ALI; ester 2-C) | 0.016 µg/mL |  |  | 1 µg/mL |  |  |  |  |  | 
CC[C@H](C)[C@H](NC(=O)[C@@H](Cc1ccccc1)NC)C(=O)OC[C@H](N)C(=O)N[C@H](CCCNC(=N)N)C(=O)N[C@@H](C(=O)N[C@H](C(=O)OC[C@H](N)C(=O)N[C@H]1C(=O)N[C@@H](C)C(=O)N[C@@H](C2CCCCC2)C(=O)N[C@@H]([C@@H](C)CC)C(=O)O[C@H]1C)[C@@H](C)CC)[C@@H](C)CC (H-S([Ile-d(aIle)-dR-Ser(O-(NMe-dPhe-Ile))])[dT]A[Chg]I; ester 2-C) | 0.125 µg/mL |  |  | 1 µg/mL | 1 µg/mL |  | Insoluble | Toxic | Non-Toxic | 0%
CC[C@H](C)[C@H](NC(=O)[C@H](NC(=O)[C@@H](CCCNC(=N)N)NC(=O)[C@@H](N)COC(=O)[C@@H](NC(=O)[C@@H](Cc1ccccc1)NC)[C@@H](C)CC)[C@@H](C)CC)C(=O)N[C@@H](CO)C(=O)N[C@H]1C(=O)N[C@@H](C)C(=O)N[C@@H](CC(C)C)C(=O)N[C@@H]([C@@H](C)CC)C(=O)O[C@H]1C (H-S([Ile-dNMeF])[dR][d(aIle)]IS[dT]ALI; ester 6-C) | 0.008 µg/mL | 0.031 µg/mL |  | 0.5 µg/mL |  |  |  |  |  | 
CC[C@H](C)[C@H](NC(=O)[C@H](NC(=O)[C@@H](CCCNC(=N)N)NC(=O)[C@@H](N)COC(=O)[C@@H](NC(=O)[C@@H](Cc1ccccc1)NC)[C@@H](C)CC)[C@@H](C)CC)C(=O)N[C@@H](CO)C(=O)N[C@H]1C(=O)N[C@@H](C)C(=O)N[C@@H](C2CCCCC2)C(=O)N[C@@H]([C@@H](C)CC)C(=O)O[C@H]1C (H-S([Ile-dNMeF])[dR][d(aIle)]IS[dT]A[Chg]I; ester 6-C) |  |  |  |  | 1 µg/mL |  | Insoluble | Toxic | Non-Toxic | 0%
CC[C@H](C)[C@H](NC(=O)[C@@H](Cc1ccccc1)NC)C(=O)N[C@@H](CO)C(=O)N[C@H](CCCNC(=N)N)C(=O)N[C@@H](C(=O)N[C@H](C(=O)OC[C@H](N)C(=O)N[C@H]1C(=O)N[C@@H](C)C(=O)N[C@@H](CC(C)C)C(=O)N[C@@H]([C@@H](C)CC)C(=O)O[C@H]1C)[C@@H](C)CC)[C@@H](C)CC (I: H-[dNMeF]IS[dR][d(aIle)]I / II: H-S[dT]ALI; ester I:C-II:1, II:2-II:C) |  | 0.016 µg/mL | 0.125 µg/mL |  | 1 µg/mL |  |  |  |  | 
CC[C@H](C)[C@H](NC(=O)[C@@H](Cc1ccccc1)NC)C(=O)N[C@@H](CO)C(=O)N[C@H](CCCNC(=N)N)C(=O)N[C@@H](C(=O)N[C@H](C(=O)OC[C@H](N)C(=O)N[C@H]1C(=O)N[C@@H](C)C(=O)N[C@@H](C2CCCCC2)C(=O)N[C@@H]([C@@H](C)CC)C(=O)O[C@H]1C)[C@@H](C)CC)[C@@H](C)CC (I: H-[dNMeF]IS[dR][d(aIle)]I / II: H-S[dT]A[Chg]I; ester I:C-II:1, II:2-II:C) |  |  | 1 µg/mL | 1 µg/mL |  |  | Insoluble | Toxic | Non-Toxic | 0%
CN[C@H](CC(C)C)C(=O)N[C@H]1C(=O)N[C@@H](CC(N)=O)C(=O)N[C@H]2C(=O)N[C@H]3C(=O)N[C@H](C(=O)N[C@H](C(=O)O)c4cc(O)cc(O)c4-c4cc3ccc4O)[C@H](O)c3ccc(c(Cl)c3)Oc3cc2cc(c3O[C@@H]2O[C@H](CO)[C@@H](O)[C@H](O)[C@H]2O[C@H]2C[C@](C)(N)[C@H](O)[C@H](C)O2)Oc2ccc(cc2Cl)[C@H]1O [VANCOMYCIN] | 0.5 µg/mL |  |  |  | > 8 µg/mL |  |  |  |  | 
